Results from different studies.
Each line is one published result; the experiments were not run side by side.
HDAC6: Protein deacetylase HDAC6 (HDAC6, Homo sapiens, UniProt Q9UBN7)
TNK1: Non-receptor tyrosine-protein kinase TNK1 (TNK1, Homo sapiens, UniProt Q13470)

Compound | target | test | setting | endpoint | result
Cc1c(OS(=O)(=O)Oc2ccc(-n3ccnc3)cc2)cccc1C(=O)NO | HDAC6 | enzyme activity, inhibitor, fluorescence | 10 µM | inhibition | 46%
Cc1cc(NC(=O)c2cccc(NC(=O)/C=C/CN(C)C)c2)ccc1Nc1nccc(-c2cccnc2)n1 | TNK1 | binding, competition with immobilised ligand | 1 µM | remaining binding | 57%
Cc1ncsc1-c1ccc(CNC(=O)[C@@H]2C[C@@H](O)CN2C(=O)[C@@H](NC(=O)CCCCCCCCNC(=O)CN2CCN(C(=O)c3ccc(Nc4nc(C5CC5)cn5c(-c6cn[nH]c6)cnc45)c(F)c3)CC2)C(C)(C)C)cc1 | TNK1 | cell-free assay, competition with immobilised ligand | 1 µM | inhibition | > 65%
CNc1ncc2c(/C=C/C(=O)N3CCC(OC)CC3)nn(Cc3cccc(C(F)(F)F)c3)c2n1 | Dual specificity protein kinase TTK (TTK, Homo sapiens, UniProt P33981) | enzyme activity, inhibitor, radiometric | 1 µM | remaining activity | 105%
Cc1cc([C@@H](C)Nc2ccccc2C(=O)O)c2nc(N3CCC(F)(F)CC3)c(C#N)c(=O)n2c1 | Serine/threonine-protein kinase PAK 2 (PAK2, Homo sapiens, UniProt Q13177) | binding, competition with immobilised ligand | 1 µM | remaining binding | 100%
Cc1cc(OS(=O)(=O)Oc2ccc(C(C)(C)C)cc2)cc(C(=O)NO)c1 | HDAC6 | enzyme activity, inhibitor, fluorescence | 10 µM | inhibition | 36%
C=CC(=O)N1CCC(COCC(=O)N2CCN(c3nc(-c4cnc(N)nc4C(F)F)nc(N4CCOC[C@@H]4C)n3)CC2)CC1 | Serine/threonine-protein kinase MAK (MAK, Homo sapiens, UniProt P20794) | binding, competition with immobilised ligand | 1 µM | remaining binding | 100%
C=CC(=O)N1C[C@@H](n2nc(C#Cc3c(F)cc4c(ncn4C4CC4)c3F)c(C(N)=O)c2NC)C[C@@H]1COC | TNK1 | enzyme activity, inhibitor, mobility shift | 1 µM | inhibition | 89.5%
Cc1c(OS(=O)(=O)Oc2ccc(Oc3ccccc3)cc2)cccc1C(=O)NO | HDAC6 | enzyme activity, inhibitor, fluorescence | 10 µM | inhibition | 27%
COc1cc(-c2cncc3c2CN(C)Cc2cc(N4CCNCC4)ccc2-3)cc(OC)c1OC | Death-associated protein kinase 1 (DAPK1, Homo sapiens, UniProt P53355) | enzyme activity, inhibitor | 1 µM | remaining activity | 101%
Cc1cc(OS(=O)(=O)Oc2cccc(C(C)C)c2)cc(C(=O)NO)c1 | HDAC6 | enzyme activity, inhibitor, fluorescence | 10 µM | inhibition | 58%
CCc1nn(C)c2nc(-c3ccc(C(=O)O)cc3)nc(NCc3ccc(F)cc3)c12 | 3',5'-cyclic-AMP phosphodiesterase 4D (PDE4D, Homo sapiens, UniProt Q08499) | enzyme activity, inhibitor, radiometric | 10 µM | inhibition | 42.1%
